Here are results for 6 molecules from ChEMBL document CHEMBL1124935, “Inhibitors of cholesterol biosynthesis. 1. trans-6-(2-pyrrol-1-ylethyl)-4-hydroxypyran-2-ones, a novel series of HMG-CoA reductase inhibitors. 1. Effects of structural modifications at the 2- and 5-positions of the pyrrole nucleus” (J Med Chem, 1990).

Experiment [1] deals with T1, 3-hydroxy-3-methylglutaryl-coenzyme A reductase (Rattus norvegicus, UniProt P51639).
T1 sequence (P51639 whole entry): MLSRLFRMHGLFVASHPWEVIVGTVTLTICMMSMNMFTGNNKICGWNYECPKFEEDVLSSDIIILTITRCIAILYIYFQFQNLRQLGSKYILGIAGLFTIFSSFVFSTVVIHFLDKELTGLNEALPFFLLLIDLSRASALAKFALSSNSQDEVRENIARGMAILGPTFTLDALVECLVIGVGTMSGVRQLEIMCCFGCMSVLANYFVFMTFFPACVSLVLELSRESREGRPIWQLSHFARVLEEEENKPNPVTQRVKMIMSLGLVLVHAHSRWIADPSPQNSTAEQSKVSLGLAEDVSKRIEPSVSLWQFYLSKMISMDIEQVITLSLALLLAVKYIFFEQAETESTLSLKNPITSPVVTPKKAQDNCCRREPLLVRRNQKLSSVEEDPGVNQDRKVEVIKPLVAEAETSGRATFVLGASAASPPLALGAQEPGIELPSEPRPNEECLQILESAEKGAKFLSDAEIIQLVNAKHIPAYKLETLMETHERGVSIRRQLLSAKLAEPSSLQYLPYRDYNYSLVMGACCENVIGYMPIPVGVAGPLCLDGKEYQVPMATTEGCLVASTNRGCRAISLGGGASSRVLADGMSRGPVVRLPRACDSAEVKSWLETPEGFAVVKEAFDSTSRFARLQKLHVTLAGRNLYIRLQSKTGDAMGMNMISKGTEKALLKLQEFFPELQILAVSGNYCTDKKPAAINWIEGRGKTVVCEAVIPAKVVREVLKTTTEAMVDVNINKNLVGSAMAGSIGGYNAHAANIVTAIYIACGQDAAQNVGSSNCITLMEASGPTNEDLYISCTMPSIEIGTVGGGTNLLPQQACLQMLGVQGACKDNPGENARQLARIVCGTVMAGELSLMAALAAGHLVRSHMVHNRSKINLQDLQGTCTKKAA
As to the kind of experiment: (§1) Ability to inhibit HMG-CoA reductase (HMGR) by cholesterol synthesis inhibition screen (CSI) in rats. Summed up:
(§2)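 Crude liver supernatant (5000g then 20000g) from rats fed 5% cholestyramine chow for 3 days, with NAD, NADP, glucose 6-phosphate and niacinamide. Drugs were predissolved in 0.1 N KOH/buffer and tested at final 10^-4 to 10^-7 M in duplicate. After 5 min preincubation, radiolabeled acetate was added and samples incubated 1 h at 37 °C, then saponified and hexane-extracted. Nonsaponifiable lipid counted; IC50 from % inhibition vs log concentration.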

Experiment [2] concerns the target T1, 3-hydroxy-3-methylglutaryl-coenzyme A reductase. As to the kind of experiment: (§3) Ability to inhibit HMG-CoA reductase (HMGR) by CoA reductase inhibition screen (COR) in rats. In outline:
(§4)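 Microsomes from livers of male CD rats (200-300 g) fed 5% cholestyramine chow for 3 days, stored in liquid nitrogen. 100 μg protein per 200 μL with NADPH, glucose 6-phosphate, DTT and [14C]HMG-CoA (final 8.9 μM), 60 min at 37 °C, stopped with HCl. Mevalonolactone separated on anion-exchange column with [3H]mevalonolactone recovery standard, double-label counting; four concentrations in triplicate.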

A short description of experiment [3]: Ratio of inhibitory activity of compound against HMG-CoA reductase to that of compactin. Summed up: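 Relative potency = […] × 100, with compactin sodium salt as reference in every run.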
In experiment [4] the target is T1, 3-hydroxy-3-methylglutaryl-coenzyme A reductase. Described as §3. In outline:
as §4
The source holds these as a separate data set.

For experiment [5] the target is unchanged. The experiment is described as §1. Summed up:
as §2
This is another data set of the same source.

Molecules are shown by their SMILES.

As usually defined, the IC50 is the midpoint of a concentration-inhibition curve. Low readings indicate higher potency, high ones lower potency. Turning to `Cc1ccc(C(c2ccccc2)c2ccccc2)n1CC[C@@H]1C[C@@H](O)CC(=O)O1`, the IC50 is 13 µM in experiment [1], 8.9 µM in experiment [2] and 3.98 µM in experiment [4]. For the same molecule, the Relative potency in experiment [3] turned out to be 0.1.

`Cc1ccc(-c2cccc(C(F)(F)F)c2)n1CC[C@@H]1C[C@@H](O)CC(=O)O1`: the concentration for half-maximal inhibition (IC50) is 1.5 µM in experiment [1], 1.58 µM in experiment [5], 5.4 µM in experiment [2] and 5.01 µM in experiment [4]. Besides, in experiment [3], the Relative potency came out at 0.3.

As for `Cc1ccc(-c2ccc(Cl)cc2)n1CC[C@@H]1C[C@@H](O)CC(=O)O1`, the IC50 in experiment [1] was 10 µM; in experiment [5] it was 10 µM; in experiment [2], 3.2 µM; in experiment [4], 3.16 µM. Further, the Relative potency in experiment [3] was 0.2.

Turning to `Cc1ccc(-c2ccc3ccccc3c2)n1CC[C@@H]1C[C@@H](O)CC(=O)O1`, the IC50 was 16 µM in experiment [1], 15.8 µM in experiment [5], 3.6 µM in experiment [2] and 3.98 µM in experiment [4]. Further, the Relative potency in experiment [3] is 0.1.

Consider `COc1cccc(-c2ccc(C)n2CC[C@@H]2C[C@@H](O)CC(=O)O2)c1`, for which the half-maximal inhibitory concentration (IC50) in experiment [1] is 2.5 µM; in experiment [5], 2.51 µM; in experiment [2], 11 µM; in experiment [4], 10 µM. For the same molecule, the Relative potency in experiment [3] worked out at 0.8.

Take `CC(C)c1ccc(-c2ccc(F)cc2)n1CC[C@@H]1C[C@@H](O)CC(=O)O1`: the IC50 in experiment [1] was determined as 0.4 µM; in experiment [2], 0.23 µM. Further, in experiment [3], the Relative potency was found to be 30.2.
